The source of these data is PMC12744306 (Probiotics and antimicrobial proteins, 2024).

Values after ≈ are worked out from the molar mass of the structure shown. Like-named read-outs stand apart in the source and are kept apart here. Positions of bridges follow the written chain, without caps; N, C: chain ends. Non-standard residues stand in square brackets, D forms with d. Residues, ends and D or L forms follow the SMILES beside them. No end group written: not given here. *: point of attachment. X1 = CC[C@H](C)CCCCC(=O)*; Dab = NCC[C@H](N)C(=O)O

One data set relates to bacteria. The conditions noted are these: cited from earlier work.
For a further data set, the system named is human red blood cells. Briefly: Hemolytic assay. In kind it is cell-based. Conditions: 2% hRBC, 37°C, 1 h; for hemolysis: relative to 1% Triton X-100.
For another data set, the system named is A. baumannii B28-16. Format: cell-based.
The subject of the next data set is E. coli E423-17. Format: cell-based.
The subject of data set [1] is S. aureus USA300. In kind it is cell-based. Conditions: for MIC in the presence of 150 mM NaCl: S. aureus; for activity against S. aureus USA300 under all these conditions: pH 6.2/8.1, 150 mM NaCl, human serum.
Another data set deals with S. epidermidis 1457. Format: cell-based.
A further data set relates to Human liver HepG2 cells. In kind it is cell-based.
In data set [2] the test system is S. aureus USA300. In kind it is cell-based.
In data set [3] the test system is Human keratinocytes (HaCaT). Kind of data set: Cytotoxicity assay. In kind it is cell-based. The conditions noted are these: 24 h, MTS.
Data set [4] deals with P. aeruginosa E411-17. Format: cell-based.
The test system of the next data set is K. pneumoniae E406-17. Format: cell-based. The conditions noted are these: not shown.
The test system of data set [5] is P. aeruginosa E411-17. Kind of data set: Effects of pH, salts and serum on peptide activity. In kind it is cell-based. The conditions noted are these: different pH, salt and serum conditions.
Data set [6] has as its system P. aeruginosa E411-17. Briefly: Killing kinetics. Format: cell-based. Conditions: 4 × MIC, ~10^5 CFU/mL in MHB, 37°C, CFU count.
A further data set deals with E. coli. Conditions: cited from earlier work.
Another data set relates to MRSA USA300. Briefly: Killing kinetics. Format: cell-based, S. aureus. Conditions: 4 × MIC, ~10^5 CFU/mL in MHB, 37°C, CFU count. The method, boiled down: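 MRSA USA300 was grown in MHB to OD600 ~0.3, then diluted to OD600 0.001 (~10⁵ CFU/mL). 1 mL was incubated at 37°C with test compound or reference antibiotic at 4× MIC. At 15, 30, 60, 90 and 120 min, 50 μL was serially diluted in PBS and plated on mannitol salt agar. CFU were counted after overnight growth at 37°C.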

Where [7] appears, read: Table 3, sequence reversal experiment.

On to LLGDFFRKSK-NH2 [LL-10], for which the “antibacterial activity in the standard Mueller Hinton Broth (MHB)” value (“antibacterial activity” below) with bacteria is listed as “not antibacterial”.
Take KRWWQWWK-NH2 [KR-8+]: in the data set with human red blood cells, the “HC10 (10% hemolytic concentration)” value was found to be 300 µM. In the data set on human red blood cells (at 400 μM), this molecule registered a hemolysis of 18%. Besides, in the data set on A. baumannii B28-16, the “minimal inhibitory concentration (MIC), A. baumannii B28-16” value worked out at 16 µM. Besides, in the data set with E. coli E423-17 (E423-17), the “minimal inhibitory concentration (MIC), E. coli E423-17” value was in the range of 4 to 8 µM. Besides, in the data set with S. aureus USA300 [1], the “MIC in the presence of 150 mM NaCl” value lay within 16 to 32 µM. The “minimal inhibitory concentration (MIC), S. epidermidis 1457” value with S. epidermidis 1457 (1457) is 16 µM. For the same molecule, in the data set with Human liver HepG2 cells (24 h, MTS), the “LC50, HepG2” value is 12.5 µM.
Turning to LWGRFFRKWK-NH2 [LL-10+], in the data set on human red blood cells, the “HC10 (10% hemolytic concentration)” value was above 400 µM. Moreover, the “minimal inhibitory concentration (MIC), A. baumannii B28-16” value with A. baumannii B28-16 amounted to 64 µM. Also, the “minimal inhibitory concentration (MIC), E. coli E423-17” value in the data set on E. coli E423-17 (setting [7]) is 32 µM. Also, in the data set on S. aureus USA300 [2] (setting [7]), the “minimal inhibitory concentration (MIC), S. aureus USA 300” value turned out to be 16 µM. Moreover, the “MIC in the presence of 150 mM NaCl” value in the data set on S. aureus USA300 [1] was above 32 µM. Further, the “minimal inhibitory concentration (MIC), S. epidermidis 1457” value in the data set on S. epidermidis 1457 (setting [7]) was determined as 32 µM. The “toxicity to HepG2” value in the data set on Human liver HepG2 cells is recorded as “subtle effects”. Moreover, the “LC50, HepG2” value in the data set on Human liver HepG2 cells (24 h, MTS) was above 100 µM.
RWKRFLRNWV-NH2 [RIK-10+] registered a hemolysis in the data set with human red blood cells (at 400 μM) of 18%. The “50% lethal concentration (LC50), HaCaT” value in data set [3] turned out to be 100 µM. Also, in the data set with P. aeruginosa E411-17 [4] (setting [7]), the “minimal inhibitory concentration (MIC), P. aeruginosa E411-17” value came to 4 µM. Further, the “minimal inhibitory concentration (MIC), A. baumannii B28-16” value with A. baumannii B28-16 was found to be 8 µM. In addition, the “minimal inhibitory concentration (MIC), E. coli E423-17” value with E. coli E423-17 (E423-17) was found to be 4 µM. The “minimal inhibitory concentration (MIC), S. aureus USA 300” value in the data set on S. aureus USA300 [2] (setting [7]) was determined as 16 µM. Also, in the data set on S. aureus USA300 [1], the “MIC in the presence of 150 mM NaCl” value is above 32 µM. Further, the “MIC, K. pneumoniae E406-17” value against K. pneumoniae E406-17 came out at 32 µM. Besides, in the data set on S. epidermidis 1457 (1457), the “minimal inhibitory concentration (MIC), S. epidermidis 1457” value stood at 64 µM. The “LC50, HepG2” value in the data set on Human liver HepG2 cells (24 h, MTS) came to 100 µM.
Consider RWWKKWWGK-NH2 [RK-9+], for which the “HC10 (10% hemolytic concentration)” value in the data set with human red blood cells is above 400 µM. Also, in the data set with P. aeruginosa E411-17 [4] (E411-17), the “minimal inhibitory concentration (MIC), P. aeruginosa E411-17” value is 16 µM. Also, the “minimal inhibitory concentration (MIC), E. coli E423-17” value in the data set with E. coli E423-17 (E423-17) lay within 4 to 8 µM. Moreover, the “MIC in the presence of 150 mM NaCl” value with S. aureus USA300 [1] is 16 to 32 µM. In addition, in the data set on Human liver HepG2 cells, the “toxicity to HepG2” value is “subtle effects”. Besides, the “LC50, HepG2” value in the data set with Human liver HepG2 cells (24 h, MTS) is above 100 µM.
Take KRIVQRIK-NH2 [KR-8]: the “antibacterial activity” value with bacteria is listed as “not antibacterial”.
As to `CC[C@H](C)CCCCC(=O)N[C@@H](CCN)C(=O)N[C@H](C(=O)N[C@@H](CCN)C(=O)N[C@H]1CCNC(=O)[C@H]([C@@H](C)O)NC(=O)[C@H](CCN)NC(=O)[C@H](CCN)NC(=O)[C@H](CC(C)C)NC(=O)[C@@H](CC(C)C)NC(=O)[C@H](CCN)NC1=O)[C@@H](C)O` [Colistin, reference compound] (X1-[Dab]T[Dab][Dab][Dab][dL]L[Dab][Dab]T; lactam 4-C (inferred); N-terminus assumed), in the data set with human red blood cells (at 400 μM, 545 nm), the “lysis of human red blood cells” value was “did not lyse”. For the same molecule, the “toxicity to HaCaT” value in [3] (at 100 μM) is “little toxicity”. The “activity against P. aeruginosa under all the conditions tested” value in the data set with P. aeruginosa E411-17 [5] is recorded as “retained pseudomonacidal activity”. In addition, the “time to eliminate P. aeruginosa” value in the data set on P. aeruginosa E411-17 [6] worked out at 30 min. The “activity against S. aureus USA300 under all these conditions” value in the data set on S. aureus USA300 [1] was “inactive”. Besides, the “toxicity to HepG2” value with Human liver HepG2 cells (24 h, MTS) is listed as “subtle effects”.
On to RIKDFLRNLV-NH2 [RIK-10], for which the “activity against E. coli in standard MHB” value with E. coli is recorded as “active”.
Turning to RKSKEKIGK-NH2 [RK-9], in the data set on bacteria, the “antibacterial activity” value is “not antibacterial”.
For `CCCCCCCCCC(=O)N[C@@H](Cc1c[nH]c2ccccc12)C(=O)N[C@H](CC(N)=O)C(=O)N[C@@H](CC(=O)O)C(=O)N[C@@H]1C(=O)NCC(=O)N[C@@H](CCCN)C(=O)N[C@@H](CC(=O)O)C(=O)N[C@H](C)C(=O)N[C@@H](CC(=O)O)C(=O)NCC(=O)N[C@H](CO)C(=O)N[C@@H]([C@H](C)CC(=O)O)C(=O)N[C@@H](CC(=O)c2ccccc2N)C(=O)O[C@@H]1C` [Daptomycin, reference compound], in the data set with P. aeruginosa E411-17 [5], the “activity against P. aeruginosa under all the conditions tested” value is “did not display any activity”. Moreover, the “time to kill MRSA USA300” value with MRSA USA300 is around 90 min. Moreover, in the data set on S. aureus USA300 [2] (USA300), the “minimal inhibitory concentration (MIC), S. aureus USA 300” value turned out to be 0.5 µM (≈ 0.81 µg/mL). The “activity against S. aureus USA300 under all these conditions” value with S. aureus USA300 [1] was “remained potent”. In addition, the “minimal inhibitory concentration (MIC), S. epidermidis 1457” value with S. epidermidis 1457 (1457) amounted to 0.5 µM (≈ 0.81 µg/mL). Further, the “toxicity to HepG2” value with Human liver HepG2 cells (24 h, MTS) is reported as “subtle effects”.
